The target in data set [1] is T1, GABA-A receptor; alpha-3/beta-3/gamma-2 (Homo sapiens, UniProt P18507+P28472+P34903).
T1 sequence (P18507 whole entry): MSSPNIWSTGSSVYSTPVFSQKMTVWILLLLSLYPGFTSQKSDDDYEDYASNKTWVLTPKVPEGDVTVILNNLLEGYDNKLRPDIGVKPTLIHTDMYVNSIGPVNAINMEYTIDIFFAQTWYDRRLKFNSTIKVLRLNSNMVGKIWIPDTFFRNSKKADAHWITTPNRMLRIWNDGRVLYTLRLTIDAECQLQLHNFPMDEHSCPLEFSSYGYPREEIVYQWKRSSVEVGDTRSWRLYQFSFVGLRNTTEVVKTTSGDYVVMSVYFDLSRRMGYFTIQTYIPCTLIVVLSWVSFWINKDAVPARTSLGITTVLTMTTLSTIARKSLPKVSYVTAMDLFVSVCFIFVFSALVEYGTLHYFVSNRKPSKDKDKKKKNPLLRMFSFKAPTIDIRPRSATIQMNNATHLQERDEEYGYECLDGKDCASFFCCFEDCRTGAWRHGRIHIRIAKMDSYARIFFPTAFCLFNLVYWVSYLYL
T1 sequence (P28472 whole entry): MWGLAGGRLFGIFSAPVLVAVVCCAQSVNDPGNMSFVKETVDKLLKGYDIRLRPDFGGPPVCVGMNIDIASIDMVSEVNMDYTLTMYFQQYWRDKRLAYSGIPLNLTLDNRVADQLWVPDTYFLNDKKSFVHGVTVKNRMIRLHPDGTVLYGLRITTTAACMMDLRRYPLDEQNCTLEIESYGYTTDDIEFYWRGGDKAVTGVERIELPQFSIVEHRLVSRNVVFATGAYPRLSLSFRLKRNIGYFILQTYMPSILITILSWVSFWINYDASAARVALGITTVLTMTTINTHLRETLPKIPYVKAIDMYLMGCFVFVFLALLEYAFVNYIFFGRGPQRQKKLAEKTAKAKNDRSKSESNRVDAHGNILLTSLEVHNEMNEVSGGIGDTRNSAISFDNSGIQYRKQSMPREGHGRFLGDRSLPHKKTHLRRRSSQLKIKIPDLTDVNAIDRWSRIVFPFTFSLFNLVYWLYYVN
T1 sequence (P34903 whole entry): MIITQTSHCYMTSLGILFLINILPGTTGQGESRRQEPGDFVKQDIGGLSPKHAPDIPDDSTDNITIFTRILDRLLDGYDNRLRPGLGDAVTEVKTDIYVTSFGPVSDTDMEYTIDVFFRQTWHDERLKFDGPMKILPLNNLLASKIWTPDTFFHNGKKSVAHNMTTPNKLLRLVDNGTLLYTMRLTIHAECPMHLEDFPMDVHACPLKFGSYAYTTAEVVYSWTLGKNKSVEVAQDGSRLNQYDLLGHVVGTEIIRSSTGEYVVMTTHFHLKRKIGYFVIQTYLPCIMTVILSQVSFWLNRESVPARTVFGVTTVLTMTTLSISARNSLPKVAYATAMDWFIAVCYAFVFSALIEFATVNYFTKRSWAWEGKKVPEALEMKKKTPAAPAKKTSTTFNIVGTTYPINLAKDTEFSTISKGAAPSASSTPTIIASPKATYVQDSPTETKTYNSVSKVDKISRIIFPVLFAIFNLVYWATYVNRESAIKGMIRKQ
In words: Binding affinity to human GABAA alpha3beta3gamma2 receptor expressed in HEK293 cells assessed as GABA-induced membrane potential change preincubated for 3 mins followed by addition of GABA measured after 3 mins by FLIPR assay. It counts as cell-based. The method, boiled down: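 Stably transfected HEK293T cells expressing α1β3γ2 (n = 2) or α3β3γ2 (n = 1) GABAARs. Membrane potential was read as fluorescence changes on a FLIPR Tetra, and EC50 was derived.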

Data set [2] deals with Liver. As to the kind of experiment: Metabolic stability in rat liver microsomes assessed as compound remaining at 4 uM measured after 30 mins in presence of NADPH by LC-MS/MS analysis. Format: ADME, microsome. Conditions: 0.5 h. The method, boiled down:
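Human, mouse or rat liver microsomes were incubated with compound at 4 μM final for 30 min at 37 °C (n = 1). Percent of parent remaining was quantified by LC-MS/MS.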

Data set [3] in a line: Cytotoxicity against HEK293T cells assessed as viable cells measured after 18 hrs by CellTiter-Glo assay. It counts as cell-based, HEK-293T. Conditions: human, read-out: LD50. In a few lines:
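HEK293T cells were exposed to compound for 18 h (n = 4). Viable cells were quantified with CellTiter-Glo, and LD50 was derived.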
Background: Cellular ATP, detected with luciferase, serves as a proxy for viable cell number.

The target in data set [4] is T2, GABA-A receptor; alpha-3/beta-3/gamma-2 (Homo sapiens) (UniProt P18507+P28472+P34903). As to the kind of experiment: Modulation of recombinant GABA alpha3beta3gamma2 receptor (unknown origin) expressed in Xenopus laevis oocytes assessed as change in GABA-induced EC(3 to 6) current at 1 uM by two-electrode voltage clamp assay. Format: cell-based. In a few lines:
(§1)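 Xenopus laevis oocytes expressing α1, α2, α3 or α5 β3γ2 GABAARs were recorded by two-electrode voltage clamp. Modulation of the GABA EC3-6 current (taken as 100%) was tested at 100 nM, 1 μM and 10 μM in the same cells. Values are mean ± SEM, n = 3–4.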
For orientation: Two-electrode voltage clamp is typically applied to oocytes expressing channels or transporters.

Data set [5] has as its target T1, GABA-A receptor; alpha-3/beta-3/gamma-2. In words: Modulation of recombinant human GABA alpha3beta3gamma2 receptor expressed in HEK293 cells assessed as change in GABA-induced current at -80 mV holding potential preincubated for 3 mins followed by co-administration of GABA by electrophysiology method. Format: cell-based.
The nature of data set [6]: Volume of distribution at steady state in femoral artery/vein cannulated Sprague-Dawley rat at 1 mg/kg, iv administered […] as single dose by LC-MS/MS analysis. Conditions: in vivo, read-out: Vdss. Format: ADME, organism-based. In a few lines:
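Male Sprague-Dawley rats (n = 3 per time point) were dosed i.v. at 1 mg/kg. Plasma concentrations were measured at set time points, and Vdss was taken from the plasma concentration–time profile.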

The nature of data set [7]: AUC in femoral artery/vein cannulated Sprague-Dawley rat at 10 mg/kg, ip administered […] as single dose by LC-MS/MS analysis. Format: ADME, organism-based. Conditions: in vivo. The method, boiled down: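 Male Sprague-Dawley rats (n = 3 per time point) were dosed 1 mg/kg i.v. or 10 mg/kg i.p. Plasma concentrations were measured at set time points. Clearance, Vdss and T½ came from the i.v. arm, and AUC, Cmax and Tmax from the i.p. arm.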

Data set [8] concerns Rattus norvegicus. As to the kind of experiment: Anxiolytic like activity in water-deprived Sprague-Dawley rat assessed as increase in water drinking time during punished period at 30 mg/kg, po administered 30 prior to testing by Vogel conflict test relative to vehicle control. Format: functional. In a few lines: (§2)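 Water-deprived male Sprague-Dawley rats (n = 6–8) drank during unpunished and punished periods, with licking suppressed by mild shock in punished periods. Compounds were given 30 min before testing. Analysis was ANOVA with Dunnett's test.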

Data set [9] relates to Rattus norvegicus. As to the kind of experiment: Anxiolytic like activity in water-deprived Sprague-Dawley rat assessed as increase in water drinking time during punished period at 3 mg/kg, po administered 30 mins prior to testing by Vogel conflict test relative to control. It counts as functional, organism-based. The method, boiled down:
as §2

For data set [10], the system named is Rattus norvegicus. In words: Anxiolytic like activity in water-deprived Sprague-Dawley rat assessed as increase in water drinking time during punished period at 60 mg/kg, po administered 30 mins prior to testing by Vogel conflict test relative to control. It counts as functional. The method, boiled down: as §2
The target in data set [11] is T2, GABA-A receptor; alpha-3/beta-3/gamma-2 (Homo sapiens). As to the kind of experiment: Modulation of recombinant GABA alpha3beta3gamma2 receptor (unknown origin) expressed in Xenopus laevis oocytes assessed as change in GABA-induced EC(3 to 6) current by two-electrode voltage clamp assay. Format: cell-based. The method, boiled down: as §1

Active and inactive are the calls of the source. The calls are words filed in the database; no cut-off is given here.

One may read the EC50 as the midpoint of the concentration-response curve. As a reminder, the AUC is concentration integrated over time. Read a low AUC as low exposure.

On to `C#Cc1ccc2c(c1)C(c1ccccn1)=NCc1c(-c3cnco3)ncn1-2`, for which the EC50 in [1] amounted to 937 nM; in [5] it was 205 nM. The Stability in [2] is recorded as 90%. Moreover, the CC50 at 18 h in data set [3] was greater than 100000 nM. Besides, the Activity in [4] is 188%; in data set [8], 220%; in [10] it was 200%; in data set [11] it was “Dose-dependent effect”. Also, the Vd in data set [6] was found to be 1.4 L/kg. This compound also showed an AUC in data set [7] of 16.5 µM·h. The result in [9] was inactive.

The values above are taken from ChEMBL document CHEMBL4041524, “Synthesis and Characterization of a Novel γ-Aminobutyric Acid Type A (GABAA) Receptor Ligand That Combines Outstanding Metabolic Stability, Pharmacokinetics, and Anxiolytic Efficacy” (J Med Chem, 2016).
